Data taken from ChEMBL document CHEMBL1649098 (ACS Med Chem Lett, 2011).
Active and inactive are the calls of the source.

Key:
Rattus norvegicus [1] = species: Rattus norvegicus; conditions: Sprague-Dawley, 10 mg/kg
[2] = molecular target: T1, Fatty-acid amide hydrolase 1 (Homo sapiens) (UniProt O00519); assay: Irreversible inhibition of His-tagged human FAAH N-terminal transmembrane-deleted truncated form expressed in Escherichia coli assessed as ratio of Kinact to Ki by GDH-coupled FAAH assay
T1 sequence (whole entry): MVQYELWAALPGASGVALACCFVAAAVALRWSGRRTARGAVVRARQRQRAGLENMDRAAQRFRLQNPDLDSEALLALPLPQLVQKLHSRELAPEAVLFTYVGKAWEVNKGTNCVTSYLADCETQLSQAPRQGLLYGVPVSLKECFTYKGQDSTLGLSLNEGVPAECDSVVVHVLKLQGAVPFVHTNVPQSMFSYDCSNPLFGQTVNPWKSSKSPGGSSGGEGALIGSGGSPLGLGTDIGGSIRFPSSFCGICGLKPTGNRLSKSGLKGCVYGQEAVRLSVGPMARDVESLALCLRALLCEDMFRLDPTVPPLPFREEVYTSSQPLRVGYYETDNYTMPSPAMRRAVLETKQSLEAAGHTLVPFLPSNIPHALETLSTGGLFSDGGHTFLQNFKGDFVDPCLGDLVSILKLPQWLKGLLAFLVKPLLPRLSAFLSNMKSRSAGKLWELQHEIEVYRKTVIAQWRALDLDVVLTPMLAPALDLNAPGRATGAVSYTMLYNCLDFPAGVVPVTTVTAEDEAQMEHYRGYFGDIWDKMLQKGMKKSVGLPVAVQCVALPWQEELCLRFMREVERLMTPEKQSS
Method in brief: (§1)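 Irreversible potency was measured as the second-order rate constant kinact/Ki in an enzyme-coupled FAAH assay (human or rat enzyme). Values are the average of at least two independent determinations ±SD.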

[3] = molecular target: T2, Fatty-acid amide hydrolase 1 (Rattus norvegicus) (UniProt P97612); assay: Irreversible inhibition of His-tagged rat FAAH N-terminal transmembrane-deleted truncated form expressed in Escherichia coli assessed as ratio of Kinact to Ki by GDH-coupled FAAH assay
T2 sequence (whole entry): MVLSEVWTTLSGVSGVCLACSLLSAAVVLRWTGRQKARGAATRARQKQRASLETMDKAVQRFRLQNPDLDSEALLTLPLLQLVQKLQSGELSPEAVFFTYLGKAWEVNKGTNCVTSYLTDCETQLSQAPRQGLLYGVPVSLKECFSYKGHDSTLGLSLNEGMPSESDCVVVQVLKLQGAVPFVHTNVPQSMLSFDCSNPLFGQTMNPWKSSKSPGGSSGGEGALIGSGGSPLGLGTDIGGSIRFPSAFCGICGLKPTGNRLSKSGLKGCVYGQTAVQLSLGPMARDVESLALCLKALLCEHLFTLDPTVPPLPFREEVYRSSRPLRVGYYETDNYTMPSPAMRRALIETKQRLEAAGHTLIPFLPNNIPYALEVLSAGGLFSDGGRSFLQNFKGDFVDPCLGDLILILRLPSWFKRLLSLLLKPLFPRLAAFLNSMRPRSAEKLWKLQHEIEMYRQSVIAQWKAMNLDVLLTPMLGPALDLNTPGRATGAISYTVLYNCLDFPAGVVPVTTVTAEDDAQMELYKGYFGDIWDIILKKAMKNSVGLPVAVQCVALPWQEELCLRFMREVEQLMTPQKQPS
Method in brief: as §1

Cytochrome P450 2D6 = Cytochrome P450 2D6 (Homo sapiens, UniProt P10635); assay: Inhibition of CYP2D6; type: ADME
Method in brief: (§2)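 CYP inhibition was tested in human liver microsomes with relevant probe substrates.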

Cytochrome P450 3A4 [4] = molecular target: T3, Cytochrome P450 3A4 (Homo sapiens, UniProt P08684); assay: Inhibition of CYP3A4 uisng midazolam substrate; type: ADME
Method in brief: as §2

Cytochrome P450 3A4 [5] = molecular target: T3, Cytochrome P450 3A4; assay: Inhibition of CYP3A4 uisng testosterone substrate; type: ADME
Method in brief: as §2

Rattus norvegicus [6] = assay: Antihyperalgesic activity in orally dosed Sprague-Dawley rat model of complete Freund's adjuvant-induced inflammatory pain model assessed as reduction in mechanical allodynia measured 4 hrs post dose; type: functional
Method in brief: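 CFA was injected subcutaneously into the plantar surface of the rat hind paw. Oral dosing at 0.1-10 mg/kg began 5 days post-injection, once mechanical paw withdrawal threshold had fallen. Mechanical allodynia was read as paw withdrawal threshold 4 h after dosing. n=8 rats per group; significance versus vehicle-treated groups at p<0.05.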

Homo sapiens = species: Homo sapiens; assay: Inhibition of fluorophosphonate-reactive 55/65 kDa serine proteases in human liver soluble proteomes at 100 uM by competitive activity based protein profiling
Method in brief: (§3)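 Competitive activity-based protein profiling of human or mouse liver soluble proteome. Proteome was treated with inhibitor at 10 or 100 μM, or DMSO, then labelled with FP-rhodamine. Serine hydrolases were resolved on gel and read by fluorescent gel imaging. Bands with reduced labelling intensity in the presence of inhibitor were scored as targets.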

[7] = molecular target: T1, Fatty-acid amide hydrolase 1 (Homo sapiens); conditions: 10 uM
[8] = molecular target: T4, Fatty-acid amide hydrolase 1 (Mus musculus) (UniProt O08914); assay: Inhibition of FAAH in mouse brain membrane proteomes at 10 uM by competitive activity based protein profiling; type: cell membranes
T4 sequence (whole entry): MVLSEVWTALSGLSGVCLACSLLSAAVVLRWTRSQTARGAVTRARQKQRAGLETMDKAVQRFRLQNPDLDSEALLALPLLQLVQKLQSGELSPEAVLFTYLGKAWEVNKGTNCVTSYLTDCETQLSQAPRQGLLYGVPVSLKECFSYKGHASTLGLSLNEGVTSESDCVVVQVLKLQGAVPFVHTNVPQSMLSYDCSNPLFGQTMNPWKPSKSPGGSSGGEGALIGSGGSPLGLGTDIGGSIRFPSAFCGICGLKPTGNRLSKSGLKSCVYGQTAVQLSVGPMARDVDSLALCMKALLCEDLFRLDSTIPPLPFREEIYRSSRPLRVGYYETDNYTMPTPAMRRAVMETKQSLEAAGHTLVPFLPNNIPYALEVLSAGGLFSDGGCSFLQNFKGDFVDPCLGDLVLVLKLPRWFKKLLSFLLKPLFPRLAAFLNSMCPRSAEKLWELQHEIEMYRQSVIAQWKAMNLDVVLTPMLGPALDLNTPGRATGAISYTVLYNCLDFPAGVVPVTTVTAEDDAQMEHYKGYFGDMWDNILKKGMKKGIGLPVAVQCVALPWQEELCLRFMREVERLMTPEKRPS
Method in brief: (§4)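 Competitive activity-based protein profiling used human and mouse brain membrane and soluble liver proteomes. Each was treated with compound at 10 or 100 μM or with DMSO, then labelled with FP-rhodamine. Serine hydrolases were resolved on fluorescent gels. Enzymes with reduced labelling intensity in the presence of inhibitor were scored as targets.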

[9] = molecular target: T1, Fatty-acid amide hydrolase 1 (Homo sapiens); conditions: 100 uM
Mus musculus = species: Mus musculus; assay: Inhibition of fluorophosphonate-reactive 55/65 kDa serine proteases in mouse liver soluble proteomes at 100 uM by competitive activity based protein profiling
Method in brief: as §3

[10] = molecular target: T4, Fatty-acid amide hydrolase 1 (Mus musculus); assay: Inhibition of FAAH in mouse brain membrane proteomes at 100 uM by competitive activity based protein profiling; type: cell membranes
Method in brief: as §4

Chain of Cytochrome P450 2D6 (P10635 whole entry): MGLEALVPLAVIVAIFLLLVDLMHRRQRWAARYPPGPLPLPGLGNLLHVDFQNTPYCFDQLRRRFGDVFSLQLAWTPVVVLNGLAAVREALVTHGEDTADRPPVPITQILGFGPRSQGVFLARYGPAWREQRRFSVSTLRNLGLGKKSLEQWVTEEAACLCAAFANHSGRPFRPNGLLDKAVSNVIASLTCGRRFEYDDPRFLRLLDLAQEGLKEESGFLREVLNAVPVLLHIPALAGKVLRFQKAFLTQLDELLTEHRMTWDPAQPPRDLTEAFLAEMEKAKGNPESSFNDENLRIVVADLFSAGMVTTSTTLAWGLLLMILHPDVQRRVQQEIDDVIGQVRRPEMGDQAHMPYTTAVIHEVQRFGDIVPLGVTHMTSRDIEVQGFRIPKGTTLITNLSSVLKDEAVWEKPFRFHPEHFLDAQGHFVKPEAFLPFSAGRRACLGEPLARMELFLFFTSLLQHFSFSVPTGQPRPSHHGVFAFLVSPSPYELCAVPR
T3 sequence (P08684 whole entry): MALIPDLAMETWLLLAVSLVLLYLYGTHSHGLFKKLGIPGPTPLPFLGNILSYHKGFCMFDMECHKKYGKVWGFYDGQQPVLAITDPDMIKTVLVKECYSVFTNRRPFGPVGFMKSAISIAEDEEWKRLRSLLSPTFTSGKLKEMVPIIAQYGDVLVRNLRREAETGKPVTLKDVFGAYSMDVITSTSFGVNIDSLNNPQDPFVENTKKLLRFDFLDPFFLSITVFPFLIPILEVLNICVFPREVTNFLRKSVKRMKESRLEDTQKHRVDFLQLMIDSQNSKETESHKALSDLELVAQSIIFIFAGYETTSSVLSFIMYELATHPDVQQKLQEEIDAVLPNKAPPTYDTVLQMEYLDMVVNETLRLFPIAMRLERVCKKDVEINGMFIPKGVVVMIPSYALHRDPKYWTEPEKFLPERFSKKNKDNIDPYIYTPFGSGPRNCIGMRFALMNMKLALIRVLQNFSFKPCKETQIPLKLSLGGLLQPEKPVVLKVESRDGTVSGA

| SMILES | Ratio [2] | Ratio [3] | also measured |
| --- | --- | --- | --- |
| COc1ccc2cc([C@H](C)C(=O)O)ccc2c1 |  |  | inhibition (Rattus norvegicus [1]): Active |
| Cc1ccc(Oc2cccc(C=C3CCN(C(=O)Nc4cccnn4)CC3)c2)nc1 | 21500 M⁻¹ s⁻¹ | 5530 M⁻¹ s⁻¹ |  |
| O=C(Nc1cccnn1)N1CCC(=Cc2cccc(Oc3ccccc3)c2)CC1 | 1530 M⁻¹ s⁻¹ | 1900 M⁻¹ s⁻¹ |  |
| O=C(Nc1noc2ccccc12)N1CCC(=Cc2cccc(Oc3ccc(C(F)(F)F)cn3)c2)CC1 | 3930 M⁻¹ s⁻¹ | 30200 M⁻¹ s⁻¹ |  |
| O=C(Nc1cccnn1)N1CCC(=Cc2cccc(Oc3ccc(C(F)(F)F)cc3)c2)CC1 | 18900 M⁻¹ s⁻¹ | 22900 M⁻¹ s⁻¹ |  |
| Cc1ccnc(Oc2cccc(C=C3CCN(C(=O)Nc4cccnn4)CC3)c2)c1 | 1580 M⁻¹ s⁻¹ |  |  |
| O=C(Nc1cccnc1)N1CCC/C(=C/c2cccc(Oc3ccc(C(F)(F)F)cn3)c2)C1 | 35 M⁻¹ s⁻¹ | 22 M⁻¹ s⁻¹ |  |
| O=C(Nc1cccnn1)N1CCC(=Cc2cccc(Oc3ccc(C(F)(F)F)nc3)c2)CC1 | 26600 M⁻¹ s⁻¹ | 2020 M⁻¹ s⁻¹ |  |
| O=C(Nc1cccnc1)N1CCC(Cc2cccc(Oc3ccc(C(F)(F)F)cn3)c2)C1 (centres undefined) | 88 M⁻¹ s⁻¹ |  |  |
| CCOc1ccc(Oc2cccc(C=C3CCN(C(=O)Nc4cccnn4)CC3)c2)nc1 | 9230 M⁻¹ s⁻¹ | 11700 M⁻¹ s⁻¹ |  |
| O=C(Nc1ccccc1)N1CCC(=Cc2cccc(Oc3ccc(C(F)(F)F)cn3)c2)CC1 | 4800 M⁻¹ s⁻¹ | 584 M⁻¹ s⁻¹ |  |
| O=C(Nc1cccnc1)N1CC/C(=C/c2cccc(Oc3ccc(C(F)(F)F)cn3)c2)C1 | < 16 M⁻¹ s⁻¹ |  |  |
| O=C(Nc1cccnc1)N1CCC(=Cc2cccc(Oc3ccc(C(F)(F)F)cn3)c2)CC1 | 21600 M⁻¹ s⁻¹ | 15100 M⁻¹ s⁻¹ | IC50 (Cytochrome P450 2D6): 1.4 µM; IC50 (Cytochrome P450 3A4 [4]): 4.3 µM; IC50 (Cytochrome P450 3A4 [5]): 0.8 µM |
| O=C(Nc1cccnc1)N1CCC(Cc2cccc(Oc3ccc(C(F)(F)F)cn3)c2)CC1 |  |  | MED (Rattus norvegicus [6]): 3 mg/kg |
| Cc1cccnc1Oc1cccc(C=C2CCN(C(=O)Nc3cccnn3)CC2)c1 | 2200 M⁻¹ s⁻¹ | 256 M⁻¹ s⁻¹ |  |
| O=C(Nc1cccnc1)N1CC/C(=C\c2cccc(Oc3ccc(C(F)(F)F)cn3)c2)C1 | 144 M⁻¹ s⁻¹ |  |  |
| Cc1ccc(NC(=O)N2CCC(=Cc3cccc(Oc4ccc(C(F)(F)F)cn4)c3)CC2)cn1 | 13100 M⁻¹ s⁻¹ | 5210 M⁻¹ s⁻¹ | IC50 (Cytochrome P450 2D6): 1.6 µM; IC50 (Cytochrome P450 3A4 [4]): 11.8 µM; IC50 (Cytochrome P450 3A4 [5]): 3 µM |
| NC(=O)c1cccc(-c2cccc(OC(=O)NC3CCCCC3)c2)c1 |  |  | inhibition (Homo sapiens): Active; inhibition [7]: Active; inhibition [8]: Active; inhibition [9]: Active; inhibition (Mus musculus): Active; inhibition [10]: Active |
| Cc1cccc(Oc2cccc(C=C3CCN(C(=O)Nc4cccnn4)CC3)c2)n1 | 1090 M⁻¹ s⁻¹ | 586 M⁻¹ s⁻¹ |  |
| O=C(Nc1cccnn1)N1CCC(=Cc2cccc(Oc3ccc(C4CC4)cn3)c2)CC1 | 28800 M⁻¹ s⁻¹ | 46300 M⁻¹ s⁻¹ |  |
| O=C(Nc1cnccn1)N1CCC(=Cc2cccc(Oc3ccc(C(F)(F)F)cn3)c2)CC1 | 42600 M⁻¹ s⁻¹ | 23700 M⁻¹ s⁻¹ | IC50 (Cytochrome P450 2D6): 25.1 µM; IC50 (Cytochrome P450 3A4 [4]): 30 µM; IC50 (Cytochrome P450 3A4 [5]): 23.5 µM |
| COc1ccc(NC(=O)N2CCC(=Cc3cccc(Oc4ccc(C(F)(F)F)cn4)c3)CC2)cn1 | 16000 M⁻¹ s⁻¹ | 11400 M⁻¹ s⁻¹ |  |
| O=C(Nc1cccnc1)N1CCC/C(=C\c2cccc(Oc3ccc(C(F)(F)F)cn3)c2)C1 | 1150 M⁻¹ s⁻¹ | 233 M⁻¹ s⁻¹ |  |
| Cc1noc(NC(=O)N2CCC(=Cc3cccc(Oc4ccc(C(F)(F)F)cn4)c3)CC2)c1C | 7990 M⁻¹ s⁻¹ | 54400 M⁻¹ s⁻¹ |  |
| O=C(Nc1cccnc1)N1CC(=Cc2cccc(Oc3ccc(C(F)(F)F)cn3)c2)C1 | 298 M⁻¹ s⁻¹ | 173 M⁻¹ s⁻¹ |  |
| O=C(Nc1ccccn1)N1CCC(=Cc2cccc(Oc3ccc(C(F)(F)F)cn3)c2)CC1 | 6090 M⁻¹ s⁻¹ | 563 M⁻¹ s⁻¹ |  |
